# Source: ChEMBL document CHEMBL4431315, “Jatrophane Diterpenoids as Modulators of P-Glycoprotein-Dependent Multidrug Resistance (MDR): Advances of Structure-Activity Relationships and Discovery of Promising MDR Reversal Agents” (J Med Chem, 2016)
# How the values were obtained:
# [1] = target: T1, ATP-dependent translocase ABCB1 (Homo sapiens, UniProt P08183); test: Inhibition of P-gp mediated efflux in adriamycin-resistant human HepG2 cells assessed as intracellular rhodamine-123 accumulation at 1 uM incubated in dark condition for 90 mins by flow cytometry; format: cell-based
# In short: (§1)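 HepG2/ADR cells seeded at 5 × 10^5/well and given compound plus 10 μM Rho123 in the dark at 37 °C for 90 min. Cells washed twice in ice-cold PBS, resuspended in PBS, read by flow cytometry in FL1 (Em 525 nm). Fold of control = (treated fluorescence − background)/(Rho123-only fluorescence − background).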
# [2] = target: T1, ATP-dependent translocase ABCB1; test: Inhibition of P-gp mediated efflux in adriamycin-resistant human HepG2 cells assessed as intracellular rhodamine-123 accumulation at 10 uM incubated in dark condition for 90 mins by flow cytometry relative to control; format: cell-based; in short: as §1
# HepG2 = test: Cytotoxicity against adriamycin-resistant human HepG2 cells assessed as inhibition of cell proliferation after 48 hrs by MTT assay; format: functional, cell-based; details: HepG2, 48 h
# In short: (§2)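 Seeded at 5 × 10^3 cells/well with graded compound levels, DMSO as negative control, 48 h. MTT added for 4 h, formazan dissolved in DMSO, OD read at 570 nm (reference 630 nm). IC50 by nonlinear regression; triplicate samples.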
# NCI/ADR-RES = test: Intrinsic cytotoxicity against human MCF7/ADR cells assessed as inhibition of cell proliferation after 48 hrs by MTT assay; format: cell-based; in short: as §2
# [3] = Cytotoxicity against HLF cells assessed as inhibition of cell proliferation after 48 hrs by MTT assay; format: cell-based; details: Homo sapiens; in short: as §2
# [4] = target: T1, ATP-dependent translocase ABCB1; test: Inhibition of P-gp mediated efflux in adriamycin-resistant human HepG2 cells assessed as intracellular rhodamine-123 accumulation at 0.125 to 10 uM incubated in dark condition for 90 mins by flow cytometry; format: cell-based; in short: as §1
# [5] = target: T1, ATP-dependent translocase ABCB1; test: Inhibition of P-gp mediated efflux in adriamycin-resistant human HepG2 cells assessed as intracellular rhodamine-123 accumulation at 2 uM incubated in dark condition for 90 mins by flow cytometry relative to control; format: cell-based; in short: as §1
# [6] = target: T1, ATP-dependent translocase ABCB1; test: Inhibition of P-gp mediated efflux in adriamycin-resistant human HepG2 cells assessed as intracellular rhodamine-123 accumulation at 0.125 uM incubated in dark condition for 90 mins by flow cytometry relative to control; format: cell-based; in short: as §1
# [7] = Half life in Sprague-Dawley rat liver microsomes at 100 uM by HPLC-UV analysis; format: ADME, Microsome
# [8] = Metabolic stability in Sprague-Dawley rat liver microsomes assessed as rate constant at 100 uM by HPLC-UV analysis; format: ADME, Microsome
# In short: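 Rat liver microsomes at 1 mg protein/mL final, compound at 100 μM final (from a 10 mM CH3CN stock), in 100 mM PBS with 3.0 mM MgCl2 and 1.0 mM NADPH, pH 7.4, 37 °C. Sampled at 0 to 180 min and stopped with ice-cold CH3CN. Control run without NADPH. Centrifuged supernatants analysed by HPLC-UV; three independent experiments in triplicate.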
# T1 sequence (P08183 whole entry): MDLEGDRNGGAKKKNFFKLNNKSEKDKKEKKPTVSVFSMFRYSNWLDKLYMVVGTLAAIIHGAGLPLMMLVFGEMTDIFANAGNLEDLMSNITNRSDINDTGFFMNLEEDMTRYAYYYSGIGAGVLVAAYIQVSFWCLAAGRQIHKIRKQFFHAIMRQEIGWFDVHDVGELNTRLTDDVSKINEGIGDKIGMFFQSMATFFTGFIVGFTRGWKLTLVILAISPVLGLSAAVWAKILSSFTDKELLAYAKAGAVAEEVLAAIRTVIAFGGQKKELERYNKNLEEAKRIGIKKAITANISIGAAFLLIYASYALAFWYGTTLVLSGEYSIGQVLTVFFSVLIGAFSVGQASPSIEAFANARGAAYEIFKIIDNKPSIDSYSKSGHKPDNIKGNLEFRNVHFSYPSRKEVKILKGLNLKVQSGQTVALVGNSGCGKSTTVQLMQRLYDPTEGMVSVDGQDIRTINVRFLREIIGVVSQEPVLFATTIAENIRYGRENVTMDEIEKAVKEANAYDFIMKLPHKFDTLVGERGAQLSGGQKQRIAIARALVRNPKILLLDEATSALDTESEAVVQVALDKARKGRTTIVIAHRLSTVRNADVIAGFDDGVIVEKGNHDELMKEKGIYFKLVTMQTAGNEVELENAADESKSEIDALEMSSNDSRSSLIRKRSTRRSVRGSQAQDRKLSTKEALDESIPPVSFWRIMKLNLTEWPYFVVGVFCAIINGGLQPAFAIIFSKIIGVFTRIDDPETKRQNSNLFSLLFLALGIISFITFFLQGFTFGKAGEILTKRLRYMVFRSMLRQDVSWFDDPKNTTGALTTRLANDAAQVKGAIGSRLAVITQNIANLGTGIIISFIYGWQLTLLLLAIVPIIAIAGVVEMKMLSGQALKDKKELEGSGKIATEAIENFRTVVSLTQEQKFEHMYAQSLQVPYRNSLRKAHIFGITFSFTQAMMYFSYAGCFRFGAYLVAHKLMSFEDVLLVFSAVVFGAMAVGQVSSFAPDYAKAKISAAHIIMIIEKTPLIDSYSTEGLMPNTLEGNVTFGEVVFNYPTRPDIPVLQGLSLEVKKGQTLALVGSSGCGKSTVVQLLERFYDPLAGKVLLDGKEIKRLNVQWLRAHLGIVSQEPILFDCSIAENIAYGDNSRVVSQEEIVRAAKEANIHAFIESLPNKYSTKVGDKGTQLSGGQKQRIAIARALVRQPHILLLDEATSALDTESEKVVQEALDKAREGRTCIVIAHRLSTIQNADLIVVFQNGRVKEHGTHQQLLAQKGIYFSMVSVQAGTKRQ
Compound,IC50 (HepG2),IC50 (NCI/ADR-RES),INH [2],also measured
CC(=O)O/C1=C(\C)[C@H]2O[C@](C)([C@@H](OC(C)=O)[C@]3(OC(C)=O)[C@@H]2[C@@H](OC(=O)c2ccccc2)[C@@H](C)[C@@H]3OC(C)=O)[C@H]2O[C@@H]2C(C)(C)[C@H](OC(C)=O)[C@H]1OC(C)=O,130 µM,55.6 µM,,INH [1]: Active; FC [2]: 3.65
CC(=O)O[C@@H]1C[C@@H](OC(=O)c2ccccc2)/C(C)=C/[C@H]2[C@@H](OC(=O)c3ccccc3)[C@@H](C)[C@H](OC(C)=O)[C@]2(OC(C)=O)C(=O)[C@](C)(O)/C=C/C1(C)C,> 150 µM,> 150 µM,Active,IC50 [3]: > 100 µM
CC(=O)O[C@@H]1C[C@@H](OC(=O)c2ccccc2)/C(C)=C/[C@H]2[C@@H](OC(=O)c3ccccc3)[C@@H](C)[C@H](OC(=O)c3ccccc3)[C@]2(OC(C)=O)[C@H](O)[C@](C)(O)/C=C/C1(C)C,> 150 µM,64.2 µM,Active,INH [1]: Active
CC(=O)O[C@@H]1C[C@@H](OC(=O)c2ccccc2)/C(C)=C/[C@H]2[C@@H](OC(=O)c3ccccc3)[C@@H](C)[C@H](OC(=O)c3cccs3)[C@]2(OC(C)=O)[C@H](O)[C@](C)(O)/C=C/C1(C)C,> 150 µM,> 150 µM,Active,
CC(=O)O/C1=C(\C)[C@@H](O)[C@H]2[C@@H](OC(=O)c3ccccc3)[C@@H](C)[C@H](OC(C)=O)[C@]2(OC(C)=O)[C@H](OC(C)=O)/C(C)=C/CC(C)(C)[C@H](OC(C)=O)[C@H]1OC(C)=O,,,Active,
CC(=O)O[C@@H]1C[C@@H](OC(=O)c2ccccc2)/C(C)=C/[C@H]2[C@@H](OC(=O)c3ccccc3)[C@@H](C)[C@H](OC(=O)c3ccco3)[C@]2(OC(C)=O)[C@H](O)[C@](C)(O)/C=C/C1(C)C,> 150 µM,> 150 µM,Active,
CC(=O)O[C@@H]1C[C@@H](OC(=O)c2ccccc2)/C(C)=C/[C@H]2[C@@H](OC(=O)c3ccccc3)[C@@H](C)[C@H](OC(C)=O)[C@]2(OC(C)=O)[C@H](O)[C@](C)(O)/C=C/C1(C)C,93.3 µM,> 150 µM,Active,
CC(=O)O[C@@H]1[C@@H](OC(C)=O)C(=O)/C(C)=C/[C@H]2[C@@H](OC(=O)c3ccccc3)[C@@H](C)[C@H](OC(C)=O)[C@]2(OC(C)=O)[C@H](OC(C)=O)/C(C)=C/CC1(C)C,,,Active,
CC(=O)O[C@@H]1CC(=O)/C(C)=C/[C@H]2C=C(C)C(=O)[C@]2(OC(C)=O)[C@H](O)[C@](C)(O)/C=C/C1(C)C,,,,INH [4]: Not Active
CC(=O)O/C1=C(\C)[C@@H](O)[C@H]2[C@@H](OC(=O)c3ccccc3)[C@@H](C)[C@H](O)[C@]2(O)[C@H](O)/C(C)=C/CC(C)(C)[C@H](OC(C)=O)[C@H]1OC(C)=O,,,,INH [4]: Not Active
CC(=O)O[C@@H]1[C@@H](OC(C)=O)C(=O)/C(C)=C/C2=C[C@@H](C)[C@H](OC(C)=O)[C@]2(OC(C)=O)[C@H](OC(C)=O)/C(C)=C/CC1(C)C,,,,INH [4]: Not Active
CC(=O)O[C@@H]1[C@@H](O)C(=O)/C(C)=C/C2=C[C@@H](C)[C@H](OC(C)=O)[C@]2(OC(C)=O)[C@H](OC(C)=O)/C(C)=C/CC1(C)C,,,,INH [4]: Not Active
COc1cc2c(cc1OC)CN(CCc1ccc(NC(=O)c3cc(OC)c(OC)cc3NC(=O)c3cnc4ccccc4c3)cc1)CC2,37.2 µM,13.1 µM,Active,FC [5]: 2.97; FC [6]: 1.04; INH [1]: Not Active; IC50 [3]: 16.7 µM; half-life at 100 µM [7]: 3.5 h; k el at 100 µM [8]: 5.5e-05 s⁻¹
COc1ccc(CCN(C)CCCC(C#N)(c2ccc(OC)c(OC)c2)C(C)C)cc1OC (stereo not given),,,,k el at 100 µM [8]: 0.000392 s⁻¹
CC(=O)O[C@@H]1C[C@@H](OC(=O)c2ccccc2)/C(C)=C/[C@H]2[C@@H](OC(=O)c3ccccc3)[C@@H](C)[C@H](OC(=O)c3ccc(Br)cc3)[C@]2(OC(C)=O)[C@H](O)[C@](C)(O)/C=C/C1(C)C,81.3 µM,> 150 µM,Active,
CC(=O)O[C@@H]1[C@@H](OC(C)=O)C(C)(C)C/C=C(\C)[C@@H](OC(C)=O)[C@]2(OC(C)=O)[C@@H](/C=C(\C)[C@@H]1OC(C)=O)[C@@H](OC(=O)c1ccccc1)[C@@H](C)[C@@H]2OC(C)=O,,,Active,

Compound,IC50 (HepG2),IC50 (NCI/ADR-RES),INH [2],also measured
CC(=O)O[C@@H]1C[C@@H](O)/C(C)=C/[C@H]2[C@@H](OC(=O)c3ccccc3)[C@@H](C)[C@H](O)[C@]2(OC(C)=O)[C@H](OC(=O)c2ccccc2)[C@](C)(O)/C=C/C1(C)C,,,Active,
CC(=O)O[C@@H]1C[C@@H](OC(=O)c2ccccc2)/C(C)=C/[C@H]2[C@@H](OC(=O)c3ccccc3)[C@@H](C)[C@H](O)[C@]2(OC(C)=O)[C@H](O)[C@](C)(O)/C=C/C1(C)C,> 150 µM,> 150 µM,Active,FC [5]: 2.8; FC [6]: 1.32; INH [1]: Active
CC(=O)O[C@@H]1C[C@@H](OC(=O)c2ccccc2)/C(C)=C/[C@H]2[C@@H](OC(=O)c3ccccc3)[C@@H](C)[C@H](O)[C@]2(OC(C)=O)[C@H](OC(C)=O)[C@](C)(O)/C=C/C1(C)C,,,Active,
C/C1=C\[C@H]2[C@@H](OC(=O)c3ccccc3)[C@@H](C)[C@H](O)[C@]2(O)[C@H](O)[C@](C)(O)/C=C/C(C)(C)[C@H](O)C[C@H]1OC(=O)c1ccccc1,,,,INH [4]: Not Active
CC(=O)O[C@@H]1C[C@@H](OC(C)=O)C(C)(C)/C=C/[C@@](C)(O)[C@@H](O)[C@@]2(OC(C)=O)[C@@H](O)[C@H](C)[C@H](OC(=O)c3ccccc3)[C@@H]2/C=C/1C,,,Active,
CC(=O)O[C@@H]1C[C@@H](OC(=O)c2ccccc2)/C(C)=C/[C@H]2[C@@H](OC(=O)c3ccccc3)[C@@H](C)[C@H](OS(=O)(=O)c3ccc(C)cc3)[C@]2(OC(C)=O)[C@H](O)[C@](C)(O)/C=C/C1(C)C,> 150 µM,> 150 µM,Active,IC50 [3]: > 100 µM
CC(=O)O/C1=C(\C)[C@@H](O)[C@H]2[C@@H](OC(=O)c3ccccc3)[C@@H](C)[C@H](OC(=O)c3ccccc3)[C@]2(OC(C)=O)[C@H](OC(C)=O)/C(C)=C/CC(C)(C)[C@H](OC(C)=O)[C@H]1OC(C)=O,> 150 µM,> 150 µM,Active,FC [5]: 2.78; FC [6]: 1.37; INH [1]: Active
CC(=O)O[C@@H]1C[C@@H](OC(=O)c2ccccc2)/C(C)=C/[C@H]2[C@@H](OC(=O)c3ccccc3)[C@@H](C)[C@H](O)[C@]2(O)[C@H](O)[C@](C)(O)/C=C/C1(C)C,,,Active,
CC(=O)O[C@@H]1[C@@H](O)C(=O)/C(C)=C/C2=C[C@@H](C)[C@H](O)[C@]2(OC(C)=O)[C@H](O)/C(C)=C/CC1(C)C,,,,INH [4]: Not Active
CC(=O)O[C@@H]1C[C@@H](O)/C(C)=C/[C@H]2[C@@H](OC(=O)c3ccccc3)[C@@H](C)[C@H](O)[C@]2(OC(C)=O)[C@H](O)[C@](C)(O)/C=C/C1(C)C,,,,INH [4]: Not Active
C[C@]12CC[C@H]3[C@@H](CCC4=CC(=O)CC[C@@]43C)[C@@H]1CC[C@@H]2O [TESTOSTERONE],,,,k el at 100 µM [8]: 0.00444 s⁻¹
C/C1=C\[C@H]2[C@@H](O)[C@@H](C)[C@H](O)[C@]2(O)[C@H](O)[C@](C)(O)/C=C/C(C)(C)[C@H](O)C[C@H]1O,,,,INH [4]: Not Active
C/C1=C\[C@H]2[C@@H](OC(=O)c3ccccc3)[C@@H](C)[C@H](O)[C@]2(O)[C@H](O)[C@](C)(O)/C=C/C(C)(C)[C@H](O)C[C@H]1O,,,,INH [4]: Not Active
CC(=O)O/C1=C(\C)C(=O)[C@H]2[C@@H](OC(=O)c3ccccc3)[C@@H](C)[C@H](OC(C)=O)[C@]2(OC(C)=O)[C@H](OC(C)=O)/C(C)=C/CC(C)(C)[C@H](OC(C)=O)[C@H]1OC(C)=O,,,Active,INH [1]: Active
CC(=O)O/C1=C(\C)[C@H]2O[C@@](C)([C@@H](OC(C)=O)CC(C)(C)[C@H](OC(C)=O)[C@H]1OC(C)=O)[C@@H](OC(C)=O)[C@]1(OC(C)=O)[C@@H]2[C@@H](OC(=O)c2ccccc2)[C@@H](C)[C@@H]1OC(C)=O,> 150 µM,> 150 µM,,FC [5]: 3.07; FC [6]: 1.81; INH [1]: Active
CC(=O)O[C@@H]1[C@@H](OC(C)=O)C(=O)/C(C)=C/[C@H]2[C@@H](OC(=O)c3ccccc3)[C@@H](C)[C@H](OC(C)=O)[C@]2(OC(C)=O)[C@H](OC(C)=O)[C@]2(C)O[C@H]2CC1(C)C,,,Active,
